Where “and” joins values, the source holds several entries; their conditions need not be identical. Equal values may be shown once.
How the values were obtained:
U2OS = test: Multiplex assay against U2OS; format: toxicity, cell-based; conditions: human
Method in brief: (§1)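 Tubulin, mitochondrial-mass and membrane-permeability phenotypes are per cents of healthy-nucleus cells. Cells were gated by CellPathfinder machine learning into Hoechst high-intensity objects or normal cells, normal cells into healthy, pyknosed or fragmented nuclei, and pyknosed cells into mitotic or apoptotic. Before that, live cells stained at seeding with Hoechst33342, BioTracker Green Microtubule Cytoskeleton Dye, MitoTracker Red and Annexin V Alexa Fluor 680 were imaged on a CQ1 microscope at 37°C and 5% CO2 after compound addition.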

HEK-293T = test: Multiplex assay against HEK293T; format: toxicity, cell-based; conditions: human; method in brief: as §1
[1] = 12 h, 1 µM, compound concentration 1 uM
[2] = 12 h, 10 µM, compound concentration 10 uM
[3] = 24 h, 1 µM, compound concentration 1 uM
[4] = 24 h, 10 µM, compound concentration 10 uM
[5] = 48 h, 1 µM, compound concentration 1 uM
[6] = 48 h, 10 µM, compound concentration 10 uM

Question: Which “Population Apoptotic (%)” value (U2OS; [1]) does the source give for `CN(C)CCCn1cc(C2=C(c3c[nH]c4ccccc34)C(=O)NC2=O)c2ccccc21` [GF-109203] here?
Answer: Its value is 29.27% and 38.1%.

Question: What about the “Population Healthy Nuclei (%)” value (U2OS; [1]) of the same molecule?
Answer: Its value is 87.6% and 71.08%.

Question: And the “Population Hoechst High Intensity Objects (%)” value (U2OS; [1])?
Answer: The value was 0%.

Question: What about the “Population Membrane Permeable-Phenotype (%)” value (U2OS; [1]) of the same molecule?
Answer: The value was 1.47% and 5.52%.

Question: What about the “Population Mitotic Cells (%)” value (U2OS; [1]) of the same molecule?
Answer: The value was 70.73% and 61.9%.

Question: And the “Population Normal (%)” value (U2OS; [1])?
Answer: Its value is 100%.

Question: What about the “Population Pyknosed Nuclei (%)” value (U2OS; [1]) of the same molecule?
Answer: The value was 10.59% and 10.29%.

Question: What about the “Population Tubulin-Different-Phenotype (%)” value (U2OS; [1]) of the same molecule?
Answer: The value was 1.77% and 1.38%.

Question: What about the “Total Cell Count” value (U2OS; [1]) of the same molecule?
Answer: Its value is 387 and 204.

Question: What about the “Population Apoptotic (%)” value (U2OS; [2]) of the same molecule?
Answer: Its value is 35.21% and 37.14%.

Question: And the “Population Fragmented Nuclei (%)” value (U2OS; [2])?
Answer: Its value is 1.16% and 5.8%.

Question: And the “Population Healthy Nuclei (%)” value (U2OS; [2])?
Answer: Its value is 78.32% and 68.84%.

Question: What about the “Population Hoechst High Intensity Objects (%)” value (U2OS; [2]) of the same molecule?
Answer: The value was 0%.

Question: What about the “Population Membrane Permeable-Phenotype (%)” value (U2OS; [2]) of the same molecule?
Answer: The value was 49.08% and 62.11%.

Question: What about the “Population Mitotic Cells (%)” value (U2OS; [2]) of the same molecule?
Answer: The value was 64.79% and 62.86%.

Question: What about the “Population Normal (%)” value (U2OS; [2]) of the same molecule?
Answer: The value was 100%.

Question: And the “Population Pyknosed Nuclei (%)” value (U2OS; [2])?
Answer: Its value is 20.52% and 25.36%.

Question: And the “Population Tubulin-Different-Phenotype (%)” value (U2OS; [2])?
Answer: Its value is 70.11% and 53.68%.

Question: And the “Total Cell Count” value (U2OS; [2])?
Answer: Its value is 346 and 138.

Question: And the “Population Apoptotic (%)” value (U2OS; [3])?
Answer: Its value is 38.98% and 53.33%.

Question: What about the “Population Healthy Nuclei (%)” value (U2OS; [3]) of the same molecule?
Answer: Its value is 87.5% and 70.09%.

Question: What about the “Population Hoechst High Intensity Objects (%)” value (U2OS; [3]) of the same molecule?
Answer: The value was 0.19% and 0%.

Question: What about the “Population Membrane Permeable-Phenotype (%)” value (U2OS; [3]) of the same molecule?
Answer: Its value is 1.34% and 5.49%.

Question: And the “Population Mitochondria Different-Phenotype (%)” value (U2OS; [3])?
Answer: The value was 0% and 15.85%.

Question: And the “Population Mitotic Cells (%)” value (U2OS; [3])?
Answer: The value was 61.02% and 46.67%.

Question: What about the “Population Normal (%)” value (U2OS; [3]) of the same molecule?
Answer: Its value is 99.81% and 100%.

Question: What about the “Population Pyknosed Nuclei (%)” value (U2OS; [3]) of the same molecule?
Answer: The value was 11.52% and 12.82%.

Question: What about the “Population Tubulin-Different-Phenotype (%)” value (U2OS; [3]) of the same molecule?
Answer: The value was 0.89% and 2.44%.

Question: And the “Total Cell Count” value (U2OS; [3])?
Answer: The value was 513 and 234.

Question: And the “Population Apoptotic (%)” value (U2OS; [4])?
Answer: Its value is 66.23% and 81.33%.

Question: What about the “Population Fragmented Nuclei (%)” value (U2OS; [4]) of the same molecule?
Answer: The value was 2.13% and 6.99%.

Question: And the “Population Healthy Nuclei (%)” value (U2OS; [4])?
Answer: Its value is 51.98% and 40.56%.

Question: What about the “Population Hoechst High Intensity Objects (%)” value (U2OS; [4]) of the same molecule?
Answer: The value was 0%.

Question: And the “Population Membrane Permeable-Phenotype (%)” value (U2OS; [4])?
Answer: The value was 35.67% and 50%.

Question: And the “Population Mitotic Cells (%)” value (U2OS; [4])?
Answer: Its value is 33.77% and 18.67%.

Question: And the “Population Normal (%)” value (U2OS; [4])?
Answer: Its value is 100%.

Question: And the “Population Pyknosed Nuclei (%)” value (U2OS; [4])?
Answer: The value was 45.9% and 52.45%.

Question: What about the “Population Tubulin-Different-Phenotype (%)” value (U2OS; [4]) of the same molecule?
Answer: Its value is 60.23% and 58.62%.

Question: What about the “Total Cell Count” value (U2OS; [4]) of the same molecule?
Answer: The value was 329 and 143.

Question: And the “Population Apoptotic (%)” value (U2OS; [5])?
Answer: The value was 41.25% and 46.51%.

Question: What about the “Population Healthy Nuclei (%)” value (U2OS; [5]) of the same molecule?
Answer: Its value is 88.82% and 68.86%.

Question: What about the “Population Hoechst High Intensity Objects (%)” value (U2OS; [5]) of the same molecule?
Answer: Its value is 0% and 0.34%.

Question: What about the “Population Membrane Permeable-Phenotype (%)” value (U2OS; [5]) of the same molecule?
Answer: The value was 1.36% and 5.03%.

Question: And the “Population Mitochondria Different-Phenotype (%)” value (U2OS; [5])?
Answer: Its value is 0% and 16.08%.

Question: And the “Population Mitotic Cells (%)” value (U2OS; [5])?
Answer: Its value is 58.75% and 53.49%.

Question: What about the “Population Normal (%)” value (U2OS; [5]) of the same molecule?
Answer: Its value is 100% and 99.66%.

Question: What about the “Population Pyknosed Nuclei (%)” value (U2OS; [5]) of the same molecule?
Answer: Its value is 8.77% and 14.88%.

Question: And the “Population Tubulin-Different-Phenotype (%)” value (U2OS; [5])?
Answer: Its value is 0.99% and 3.02%.

Question: And the “Population Apoptotic (%)” value (U2OS; [6])?
Answer: Its value is 86.32% and 90.65%.

Question: And the “Population Fragmented Nuclei (%)” value (U2OS; [6])?
Answer: Its value is 6.15% and 9.46%.

Question: And the “Population Healthy Nuclei (%)” value (U2OS; [6])?
Answer: Its value is 28.62% and 18.24%.

Question: What about the “Population Hoechst High Intensity Objects (%)” value (U2OS; [6]) of the same molecule?
Answer: Its value is 0.31% and 0%.

Question: What about the “Population Mitochondria Different-Phenotype (%)” value (U2OS; [6]) of the same molecule?
Answer: The value was 24.73% and 55.56%.

Question: And the “Population Mitotic Cells (%)” value (U2OS; [6])?
Answer: The value was 13.68% and 9.35%.

Question: What about the “Population Normal (%)” value (U2OS; [6]) of the same molecule?
Answer: The value was 99.69% and 100%.

Question: What about the “Population Pyknosed Nuclei (%)” value (U2OS; [6]) of the same molecule?
Answer: Its value is 65.23% and 72.3%.

Question: And the “Population Tubulin-Different-Phenotype (%)” value (U2OS; [6])?
Answer: Its value is 63.44% and 37.04%.

Question: And the “Total Cell Count” value (U2OS; [6])?
Answer: Its value is 326 and 148.

Question: And the “Population Apoptotic (%)” value (HEK-293T; [1])?
Answer: Its value is 9.36% and 6.29%.

Question: And the “Population Fragmented Nuclei (%)” value (HEK-293T; [1])?
Answer: The value was 1.17% and 4.02%.

Question: What about the “Population Hoechst High Intensity Objects (%)” value (HEK-293T; [1]) of the same molecule?
Answer: Its value is 0.58% and 0%.

Question: And the “Population Membrane Permeable-Phenotype (%)” value (HEK-293T; [1])?
Answer: Its value is 0% and 4.17%.

Question: What about the “Population Mitochondria Different-Phenotype (%)” value (HEK-293T; [1]) of the same molecule?
Answer: The value was 26.35% and 29.17%.

Question: And the “Population Mitotic Cells (%)” value (HEK-293T; [1])?
Answer: The value was 90.64% and 93.71%.

Question: What about the “Population Normal (%)” value (HEK-293T; [1]) of the same molecule?
Answer: Its value is 99.42% and 100%.

Question: And the “Population Pyknosed Nuclei (%)” value (HEK-293T; [1])?
Answer: The value was 50% and 82.18%.

Question: What about the “Total Cell Count” value (HEK-293T; [1]) of the same molecule?
Answer: The value was 344 and 174.

Question: And the “Population Apoptotic (%)” value (HEK-293T; [2])?
Answer: The value was 11.11% and 17.19%.

Question: What about the “Population Fragmented Nuclei (%)” value (HEK-293T; [2]) of the same molecule?
Answer: Its value is 4.81% and 3.4%.

Question: And the “Population Hoechst High Intensity Objects (%)” value (HEK-293T; [2])?
Answer: The value was 0.32% and 0%.

Question: What about the “Population Membrane Permeable-Phenotype (%)” value (HEK-293T; [2]) of the same molecule?
Answer: The value was 0% and 7.14%.

Question: What about the “Population Mitotic Cells (%)” value (HEK-293T; [2]) of the same molecule?
Answer: The value was 88.89% and 82.81%.

Question: And the “Population Normal (%)” value (HEK-293T; [2])?
Answer: The value was 99.68% and 100%.

Question: What about the “Population Pyknosed Nuclei (%)” value (HEK-293T; [2]) of the same molecule?
Answer: The value was 57.69% and 87.07%.

Question: What about the “Population Tubulin-Different-Phenotype (%)” value (HEK-293T; [2]) of the same molecule?
Answer: The value was 52.99% and 57.14%.

Question: And the “Total Cell Count” value (HEK-293T; [2])?
Answer: Its value is 313 and 147.

Question: What about the “Population Apoptotic (%)” value (HEK-293T; [3]) of the same molecule?
Answer: The value was 15.57% and 18.97%.

Question: And the “Population Fragmented Nuclei (%)” value (HEK-293T; [3])?
Answer: Its value is 1.6% and 5.42%.

Question: And the “Population Healthy Nuclei (%)” value (HEK-293T; [3])?
Answer: Its value is 73.95% and 24.7%.

Question: What about the “Population Hoechst High Intensity Objects (%)” value (HEK-293T; [3]) of the same molecule?
Answer: The value was 0%.

Question: What about the “Population Membrane Permeable-Phenotype (%)” value (HEK-293T; [3]) of the same molecule?
Answer: Its value is 1.36% and 4.88%.

Question: And the “Population Mitochondria Different-Phenotype (%)” value (HEK-293T; [3])?
Answer: Its value is 10.84% and 17.07%.

Question: What about the “Population Mitotic Cells (%)” value (HEK-293T; [3]) of the same molecule?
Answer: Its value is 84.43% and 81.03%.

Question: And the “Population Normal (%)” value (HEK-293T; [3])?
Answer: Its value is 100%.

Question: What about the “Population Pyknosed Nuclei (%)” value (HEK-293T; [3]) of the same molecule?
Answer: The value was 24.45% and 69.88%.

Question: What about the “Population Tubulin-Different-Phenotype (%)” value (HEK-293T; [3]) of the same molecule?
Answer: The value was 17.62% and 12.2%.

Question: And the “Population Apoptotic (%)” value (HEK-293T; [4])?
Answer: Its value is 27.17% and 24.46%.

Reference: ChEMBL document CHEMBL5724801, “EUbOPEN Chemogenomics Library - Multiplex” (2024)
